Values after ≈ are worked out from the molar mass of the structure shown.
Tests used:
Plasmodium falciparum [1] = test: In vitro antimalarial activity against Plasmodium falciparum W2 Indochina; type: functional, organism-based
Summary of the method: (§1)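 Clones D-6 and W-2 tested in parallel. Compounds dissolved in DMSO, diluted 400-fold in RPMI 1640 with 25 mM Hepes, 32 mM NaHCO3 and 10% human plasma, then serially diluted 2-fold over 11 concentrations. Parasites preexposed 48 h at 37 °C under 5% O2/5% CO2/90% N2, then [3H]hypoxanthine added for 18 h; DNA harvested, uptake counted by scintillation. IC50 from logistic dose-response model; arithmetic mean of ≥3 runs.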

Plasmodium falciparum [2] = test: In vitro antimalarial activity against Plasmodium falciparum D6 (Sierra Leone I); type: functional, organism-based; summary of the method: as §1

| Compound | IC50 (Plasmodium falciparum [1]) | IC50 (Plasmodium falciparum [2]) |
| --- | --- | --- |
| CCOC(=O)[C@H](O[C@H]1O[C@@H]2O[C@@]3(C)CC[C@H]4[C@H](C)CCC([C@H]1C)[C@@]24OO3)c1ccccc1 (some centres undefined) | 0.0938 ng/mL (≈ 0.21 nM) | 0.287 ng/mL (≈ 0.643 nM) |
| CO[C@H]1O[C@@H]2O[C@@]3(C)CC[C@H]4[C@H](C)CC[C@@H]([C@H]1C)[C@@]24OO3 [ARTEMETHER] | 0.301 ng/mL (≈ 1.01 nM) | 0.869 ng/mL (≈ 2.91 nM) |
| CCC[C@@H](Cc1ccccc1)O[C@H]1O[C@@H]2O[C@@]3(C)CC[C@H]4[C@H](C)CCC([C@H]1C)[C@@]24OO3 (some centres undefined) | 0.697 ng/mL (≈ 1.62 nM) | 0.972 ng/mL (≈ 2.26 nM) |
| CCC[C@H](Cc1ccccc1)O[C@H]1O[C@@H]2O[C@@]3(C)CC[C@H]4[C@H](C)CCC([C@H]1C)[C@@]24OO3 (some centres undefined) | 1.92 ng/mL (≈ 4.45 nM) | 3.05 ng/mL (≈ 7.08 nM) |
| CCOC(=O)C[C@@H](O[C@H]1O[C@@H]2O[C@@]3(C)CC[C@H]4[C@H](C)CCC([C@H]1C)[C@@]24OO3)c1ccc([N+](=O)[O-])cc1 (some centres undefined) | 0.23 ng/mL (≈ 0.454 nM) | 0.563 ng/mL (≈ 1.11 nM) |
| CCOC(=O)C[C@H](O[C@H]1O[C@@H]2O[C@@]3(C)CC[C@H]4[C@H](C)CCC([C@H]1C)[C@@]24OO3)c1ccc([N+](=O)[O-])cc1 (some centres undefined) | 0.0487 ng/mL (≈ 0.0963 nM) | 0.246 ng/mL (≈ 0.487 nM) |
| C[C@@H]1CCC2[C@@H](C)[C@@H](O[C@H](CC(=O)O)c3ccc([N+](=O)[O-])cc3)O[C@@H]3O[C@@]4(C)CC[C@@H]1[C@@]23OO4 (some centres undefined) | 1.35 ng/mL (≈ 2.82 nM) | 2.87 ng/mL (≈ 6.01 nM) |
| CCOC(=O)[C@@H](O[C@H]1O[C@@H]2O[C@@]3(C)CC[C@H]4[C@H](C)CCC([C@H]1C)[C@@]24OO3)c1ccccc1 (some centres undefined) | 0.227 ng/mL (≈ 0.507 nM) | 0.509 ng/mL (≈ 1.14 nM) |
| C[C@@H]1CCC2[C@@H](C)[C@@H](O[C@H](C)c3ccc(C(=O)O)cc3)O[C@@H]3O[C@@]4(C)CC[C@@H]1[C@@]23OO4 (some centres undefined) | 2.54 ng/mL (≈ 5.86 nM) | 5.77 ng/mL (≈ 13.3 nM) |
| C[C@@H]1[C@H](OCc2ccc(C(=O)O)cc2)O[C@@H]2O[C@@]3(C)CC[C@@H]4[C@@H](C)CC[C@@H]1[C@]24OO3 [ARTELINIC ACID] | 2.08 ng/mL (≈ 4.97 nM) | 4.87 ng/mL (≈ 11.6 nM) |
| CCOC(=O)C[C@H](O[C@H]1O[C@@H]2O[C@@]3(C)CC[C@H]4[C@H](C)CCC([C@H]1C)[C@@]24OO3)c1ccccc1 (some centres undefined) | 0.144 ng/mL (≈ 0.312 nM) | 0.459 ng/mL (≈ 0.997 nM) |
| COC(=O)c1ccc([C@H](C)O[C@H]2O[C@@H]3O[C@@]4(C)CC[C@H]5[C@H](C)CCC([C@H]2C)[C@@]35OO4)cc1 (some centres undefined) | 0.335 ng/mL (≈ 0.751 nM) | 0.692 ng/mL (≈ 1.55 nM) |
| C[C@@H]1CC[C@H]2[C@@H](C)C(=O)O[C@@H]3O[C@@]4(C)CC[C@@H]1[C@]32OO4 [ARTEMISININ] | 1.01 ng/mL (≈ 3.6 nM) | 2.3 ng/mL (≈ 8.15 nM) |
| C[C@H](O[C@H]1O[C@@H]2O[C@@]3(C)CC[C@H]4[C@H](C)CCC([C@H]1C)[C@@]24OO3)c1ccc(C(=O)O)cc1 (some centres undefined) | 1.23 ng/mL (≈ 2.85 nM) | 2.94 ng/mL (≈ 6.79 nM) |
| C[C@@H]1CCC2[C@@H](C)[C@@H](O[C@H](C)c3ccc(C(F)(F)F)cc3)O[C@@H]3O[C@@]4(C)CC[C@@H]1[C@@]23OO4 (some centres undefined) | 1.15 ng/mL (≈ 2.51 nM) | 1.46 ng/mL (≈ 3.19 nM) |
| CCOC(=O)C[C@@H](O[C@H]1O[C@@H]2O[C@@]3(C)CC[C@H]4[C@H](C)CCC([C@H]1C)[C@@]24OO3)c1ccccc1 (some centres undefined) | 0.213 ng/mL (≈ 0.463 nM) | 0.496 ng/mL (≈ 1.08 nM) |
| COC(=O)c1ccc([C@@H](C)O[C@H]2O[C@@H]3O[C@@]4(C)CC[C@H]5[C@H](C)CCC([C@H]2C)[C@@]35OO4)cc1 (some centres undefined) | 0.337 ng/mL (≈ 0.754 nM) | 0.921 ng/mL (≈ 2.06 nM) |
